High-throughput results as filed in PubChem.
rCAG binder – binders of r(CAG) RNA repeats, primary screen, biochemical, fluorescence; 370,000 compounds, 1.3% hits; r(CAG) RNA repeat, TO-PRO-1 dye displacement fluorescence; inhibition, % at 3 µM;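 active = inhibition above the plate cutoff, the mean of all test compounds on that plate plus 3 SD, cut at about 35% in these data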;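 also: 0% = DMSO alone and 100% = 100 µM mitoxantrone as full dye displacement; higher means more dye released from RNA so lower well fluorescence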
Scp1 inh – Scp-1 phosphatase inhibitors, primary screen, biochemical, colorimetric, uHTS; Carboxy-terminal domain RNA polymerase II polypeptide A small phosphatase 1 (Homo …; Recombinant Scp1, phosphopeptide, malachite green phosphate absorbance; inhibition, % at 20 µM; 340,000 compounds, 0.88% hits; AID 493091, 2011;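 active = inhibition above about 50% at 20 µM, limit read from the data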;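 also: plate controls were DMSO wells with enzyme for no effect and wells lacking enzyme for full effect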
Target sequence (Q9GZU7 76-261 limits assumed): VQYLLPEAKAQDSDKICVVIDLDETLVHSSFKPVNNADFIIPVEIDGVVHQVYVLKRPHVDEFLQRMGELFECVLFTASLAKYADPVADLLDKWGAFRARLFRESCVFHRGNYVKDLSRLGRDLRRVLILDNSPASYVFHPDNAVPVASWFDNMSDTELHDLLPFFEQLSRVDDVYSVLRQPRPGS
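Test system: SCP-1 phosphatase catalytic domain, residues 76-261 | Compound dosing: One concentration, 20 µM, with 1.0% DMSO | Schedule: 45 min room-temperature reaction, 5 min colour, 30 min stabiliser | Detection: Absorbance at 630 nm | Read-out basis: % inhibition of SCP-1 phosphate liberation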
LMPTP block – LMPTP phosphatase inhibitors, primary screen, biochemical, fluorescence intensity, uHTS; Low molecular weight phosphotyrosine protein phosphatase (Homo sapiens), P24666; recombinant LMPTP-A, OMFP fluorogenic substrate; inhibition, % at 20 µM; 360,000 compounds, 0.22% hits;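 active = compounds that cut the enzyme signal by at least half of the control window in the single-dose screen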;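 also: plate controls were DMSO wells with enzyme plus substrate for no effect and substrate without enzyme for full effect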
Target sequence (P24666 whole entry, looked up): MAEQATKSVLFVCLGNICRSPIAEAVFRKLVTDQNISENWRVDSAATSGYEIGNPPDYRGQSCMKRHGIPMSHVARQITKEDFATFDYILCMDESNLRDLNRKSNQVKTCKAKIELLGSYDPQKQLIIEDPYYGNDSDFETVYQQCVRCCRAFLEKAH
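Buffer or medium: Bis-Tris pH 6.0, DTT, detergent; Assay system: LMPTP-A enzyme; Quantity: 0.625 nM enzyme; Detection: endpoint fluorescence intensity; Times: 50 min dark incubation at room temperature; Controls: substrate-only low control, DMSO enzyme-plus-substrate high control; Doses: single 20 µM dose; Read-out: percent inhibition versus substrate-only and uninhibited controls; Reagent: 400 µM OMFP.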
NadD inh – inhibitors of S. aureus NadD, primary screen, biochemical, colorimetric, uHTS; purified NadD enzyme, colorimetric absorbance read-out; Nicotinate-nucleotide adenylyltransferase NadD (Staphylococcus aureus N315); inhibition, % at 20 µM; 360,000 compounds, 0.78% hits; in the data active = inhibition above about 26%
STEP inh – STEP phosphatase inhibitors, primary screen, biochemical, fluorescence intensity, uHTS. Tyrosine-protein phosphatase non-receptor type 5 (Homo sapiens), P54829. recombinant STEP, OMFP fluorogenic substrate. inhibition, % at 20 µM. 360,000 compounds, 0.25% hits;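 active = inhibition at 20 µM, scaled per plate between control wells, above about 37%, limit read from the data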;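 also: 0% = DMSO with enzyme and substrate and 100% = substrate only without enzyme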
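medium = Bis-Tris buffer pH 6.0, 2.5 mM DTT, 0.005% Tween 20 | test system = STEP (striatal-enriched tyrosine phosphatase) enzyme, cell-free | measure = normalized % inhibition | compound dosing = 20 µM, 1% DMSO | also added = 25 µM OMFP | schedule = reaction 20 min, ambient temperature | measured by = fluorescence read at 480 nm ex / 540 nm em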
Scp1 confirm – Scp-1 phosphatase inhibitors, retest, confirmation, biochemical, colorimetric, single concentration | shares compounds with Scp1 inh | recombinant SCP-1 catalytic domain, phosphate release, malachite green absorbance | inhibition, % at 20 µM | 2,500 compounds, 61% hits | AID 540281, 2011;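 also: plate controls were DMSO with enzyme for no effect and buffer wells lacking enzyme for full effect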
Scp-1 MG ctr – colorimetric readout interference by compounds, confirmation, artefact control for Scp-1 inhibitor project, biochemical, single concentration; Colorimetric interference counterscreen, malachite green absorbance 630 nm; shares compounds with Scp1 inh; apparent inhibition (interference), % at 20 µM; 2,500 tested, under 10 active; AID 540313, 2011;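 also: compounds added after enzyme reaction finished so only phosphate colour detection is probed; plate controls were DMSO wells with completed Scp-1 reaction for no effect and substrate wells lacking enzyme for full effect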
Scp1 DSF – Scp-1 binding by thermal shift, confirmation, orthogonal assay for Scp-1 inhibitor project, biophysical, differential scanning fluorimetry; shares compounds with Scp1 inh; Recombinant SCP1, Sypro Orange thermal shift Tm; thermal shift relative to vanadate control, % at 40 µM; 1,500 compounds, 25% hits;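 active = substances whose mean melting-temperature shift, as a percentage of the reference inhibitor's shift, reaches about 5.3%, limit read from the data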;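 also: 0% = Tm of DMSO wells and 100% = Tm with sodium orthovanadate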
* hit, by the source's call; nt = not tested or not shown. Rows were chosen to be rich in hits. Some 2.6% of all compounds tested hit in one or more screens of this group.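 The calls were made as follows, unless noted: active = inhibition of at least 30% at 20 µM; inactive = the rest.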

SMILES	rCAG binder	Scp1 inh	LMPTP block	NadD inh	STEP inh	Scp1 confirm	Scp-1 MG ctr	Scp1 DSF
CCc1ccc(OCC(=O)N/N=C\c2ccco2)c([N+](=O)[O-])c1	10	80*	10	-1	7	47*	-20	2
Cc1ccc(S(=O)(=O)Nc2ccccc2C=NNC(=O)c2ccncc2)cc1	7	nt	-1	-2	-1	nt	nt	nt
CCOc1ccc2nc(NS(=O)(=O)c3ccc(NC(C)=O)cc3)sc2c1	21	-11	0	6	-4	nt	nt	nt
O=C(CCN1C(=O)S/C(=C\c2ccc(Cl)cc2)C1=O)Nc1ccc(C(=O)O)cc1	-1	80*	12	1	8	72*	-13	-4
CCc1nnc(NC(=O)CSC(=S)N2CCOCC2)s1	-1	67*	-1	-6	3	-8	-10	nt
O=C(O)c1ccccc1C(=O)Nc1n[nH]c(=S)s1	3	99*	-1	-2	1	42*	-3	-4
CC(C)C[C@H]1COc2cccc(F)c2S(=O)(=O)N1Cc1cn(CCC2OCCCO2)nn1	2	nt	nt	nt	nt	nt	nt	nt
Cc1cccc(C(=O)NNC(=O)c2ccc(-c3ccccc3)cc2)c1	5	70*	43	-3	11	73*	-16	-9
O=C(CSc1nc2c(cnn2-c2ccccc2)c(=O)[nH]1)N1CCCCC1	4	-11	-1	0	-3	nt	nt	nt
CC(=O)Nc1ccc(NC(=O)CSc2ccc(-c3ccco3)nn2)cc1	7	51*	3	-1	2	14	-23	nt
Cc1ccc(S(=O)(=O)N2CCC(C(=O)NCc3cccs3)CC2)cc1	4	nt	nt	nt	nt	nt	nt	nt
N=C1/C(=C\c2ccc(OC(=O)c3ccc(F)cc3)cc2)C(=O)N=C2SC(N3CCOCC3)=NN12	12	66*	1	19	2	56*	-2	1
CCOC(=O)/C=C1\CN(C(C)c2ccccc2)S(=O)(=O)c2ccccc21 (stereo not drawn)	-3	84*	1	15	2	46*	-18	-20
C[C@@H]1OC(C2CCCCC2)N(C)[C@H]2C[C@H]3c4[nH]c5c(-c6ccc7c(c6)OCO7)cccc5c4CCN3C[C@@H]12 (stereo partly drawn)	8	nt	nt	nt	nt	nt	nt	nt
O=C(NC1CCSC1=O)c1ccccc1 (stereo not drawn)	2	-3	0	2	0	nt	nt	nt
Cc1ccc(N2NC(=O)/C(=C/c3ccc(-c4ccc(Cl)c(C(=O)O)c4)o3)C2=O)cc1	21	43	6	4	11	nt	nt	nt
CCOc1cc2[nH]c(=S)n(Cc3ccc(C(=O)NCCCOC)cc3)c(=O)c2cc1OCC	4	-4	-2	-4	0	nt	nt	nt
CC(C)(C)C(=O)O/N=C1/C(=O)N(c2ccccc2)c2ccccc21	0	89*	4	-5	13	74*	-15	-16
O=C(Nc1ccc(Nc2ccccc2)cc1)c1ccccc1F	6	0	3	-2	-6	nt	nt	nt
O=C(CCCN1C(=O)/C(=C/c2cccs2)SC1=S)Nc1ccccc1O	8	-10	0	-2	2	nt	nt	nt
CC(=O)c1ccc(NC(=O)CCc2nc3sc4c(c3c(=O)[nH]2)CCCC4)cc1	10	52*	8	17	4	65*	-21	0
O=C(O)c1ccc(CSc2nc3ccc(NC(=O)c4ccccc4C(=O)O)cc3s2)cc1	8	58*	6	6	24	43*	-20	-10
COC(=O)[C@]12C[C@H](CC(=O)NCc3ccc(C)o3)C(=O)N(CCC3=CCCCC3)C1=C[C@H](C1CCCC1)O[C@@H]2C	6	nt	nt	nt	nt	nt	nt	nt
Cc1ccc(-n2[nH]c(C)c(/C=N/Nc3ccc([N+](=O)[O-])cc3[N+](=O)[O-])c2=O)cc1	10	61*	10	6	19	80*	-14	11*
COc1cccc(C(=O)Nc2ccc(C(=O)NCC3COc4ccccc4O3)cc2)c1 (stereo not drawn)	6	nt	nt	nt	nt	nt	nt	nt
SMILES	rCAG binder	Scp1 inh	LMPTP block	NadD inh	STEP inh	Scp1 confirm	Scp-1 MG ctr	Scp1 DSF
O=C(NCc1ccco1)C1CCCN(S(=O)(=O)c2ccc([N+](=O)[O-])cc2)C1 (stereo not drawn)	1	nt	nt	nt	nt	nt	nt	nt
O=C(Nc1ccc(Nc2ccncc2)cc1)c1ccc([N+](=O)[O-])cc1	8	-4	15	-4	2	nt	nt	nt
O=C(CSc1nc2ccccc2c(=O)n1-c1ccccc1)N1CCC1	0	-13	-1	-4	-1	nt	nt	nt
CC(C)C[C@@H](CN1CCCC1CN1C(=S)NC[C@@H]1Cc1ccc(O)cc1)N1C[C@H](Cc2ccccc2)N(CC2CCCCCC2)C1=S (stereo partly drawn)	7	10	3	23	8	nt	nt	nt
COc1cc(/C=C(\C#N)C(=O)Nc2cccc(C(=O)O)c2)ccc1OCc1ccc(F)cc1	20	56*	1	19	2	27	-27	nt
O=C(COC(=O)COc1ccc(Br)cc1)Nc1cccnc1Cl	-4	58*	0	-6	0	-10	-12	nt
O=C(O)CCN1C(=O)/C(=C2\C(=O)N(Cc3ccc(F)cc3)c3ccccc32)SC1=S	4	88*	82*	2	93*	61*	-17	8.8*
Nc1ccc2nc(SCC(=O)Nc3ccc(N4CCOCC4)c(Cl)c3)sc2c1	8	97*	0	18	-3	-1	-5	nt
CN1C(=O)/C(=C2\SC(=S)N(CCCCCC(=O)O)C2=O)c2ccccc21	1	104*	85*	7	98*	68*	-18	3
CCOC(=O)N1CCC(N2CC34C=CC(O3)C(C(=O)Nc3ccc(F)cc3)C4C2=O)CC1 (stereo not drawn)	nt	90*	0	0	-1	-4	-10	nt
CC(=O)c1ccc(NC(=S)NCCc2ccc(S(N)(=O)=O)cc2)cc1	3	-2	0	-1	0	nt	nt	nt
C[C@@H]1CCN(C2CC2)S(=O)(=O)c2c(cccc2N2CCC[C@@H]2C)O1	5	nt	nt	nt	nt	nt	nt	nt
CCCC1CCC2(CCC(=O)N2CCC#N)CC1 (stereo not drawn)	-1	nt	nt	nt	nt	nt	nt	nt
FC(F)(F)c1ccc(Cn2ccc3ccc(-c4ccc5ccn(Cc6ccccc6)c5c4)cc32)cc1	26	nt	nt	nt	nt	nt	nt	nt
COC(=O)C1CN(Cc2ccc(OC)cc2)CCS(=O)(=O)N1Cc1ccccc1 (stereo not drawn)	4	nt	nt	nt	nt	nt	nt	nt
CC(C)(C)C1=CC(CC(N)=O)(C(C)(C)C)OC1=O (stereo not drawn)	2	nt	nt	nt	nt	nt	nt	nt
O=C(Nc1nnc(S(=O)(=O)N2CCCC2)s1)c1ccccc1Br	9	-9	1	3	-2	nt	nt	nt
